Here are results for three compounds from ChEMBL document CHEMBL1773023, “Potent and selective phosphopeptide mimetic prodrugs targeted to the Src homology 2 (SH2) domain of signal transducer and activator of transcription 3” (J Med Chem, 2011).

Calls of active or inactive are those of the source. The calls are words filed in the database; no cut-off is given here.

For orientation: IC50 means the concentration needed to halve the response being measured.

For test [1], the target named is T1, Signal transducer and activator of transcription 3 (Homo sapiens, UniProt P40763). As to the kind of experiment: Inhibition of SH2 domain of Stat3 constitutive phosphorylation at Tyr705 in human MDA-MB-468 cells at 25 uM after 2 hrs by Western blotting. The format is cell-based. The essentials:
(§1)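 MDA-MB-468 cells (4×10^5/well, DMEM 10% FCS, overnight) given prodrug from freshly made 10 mM DMSO stock for 2 h. Lysates in Hepes pH 7.4 Triton buffer with phosphatase/protease inhibitors; 12 μg protein on 8% SDS-PAGE, PVDF, probed for pStat3 Y705 by ECL, then stripped and reprobed for total Stat3.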
On the technique in general: In western blotting, separated proteins are transferred to a membrane and probed.

Test [2] relates to MDA-MB-468. As to the kind of experiment: Cytotoxicity against human MDA-MB-468 cells up to 50 uM after 72 hrs by SRB assay. The format is functional, cell-based.
The test system of the next test is MCF7. In words: Cytotoxicity against human MCF7 cells up to 50 uM after 72 hrs by SRB assay. The format is functional, cell-based. The essentials: (§2)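 Cancer cell lines (MCF-7, SKOV3-ip, HCC-827) dosed daily with prodrug for three days; viability by SRB assay.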
On the technique in general: The SRB assay estimates cell density from bound dye.

The next test has as its system SKOV3ip. As to the kind of experiment: Cytotoxicity against human SKOV3ip cells up to 50 uM after 72 hrs by SRB assay. The format is functional, cell-based. The essentials:
as §2

The next test deals with HCC827. As to the kind of experiment: Cytotoxicity against human HCC827 cells up to 50 uM after 72 hrs by SRB assay. The format is functional, cell-based. In a few lines:
as §2

Test [3] deals with T1, Signal transducer and activator of transcription 3. As to the kind of experiment: Inhibition of SH2 domain of Stat3 constitutive phosphorylation at Tyr705 in human MDA-MB-468 cells at 5 uM after 30 mins by Western blotting. The format is cell-based. In a few lines: (§3)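 MDA-MB-468 cells given a single 5 μM prodrug dose and harvested at set times; pTyr705 and total Stat3 by Western blot of 12 μg lysate protein on 8% SDS-PAGE.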

Test [4] has the same target. As to the kind of experiment: Inhibition of SH2 domain of Stat3 constitutive phosphorylation at Tyr705 in human MDA-MB-468 cells at 0.5 uM after 2 hrs by Western blotting. It counts as cell-based. In a few lines:
as §1

Test [5] has the same target. In words: Inhibition of SH2 domain of Stat3 constitutive phosphorylation at Tyr705 in human MDA-MB-468 cells at 5 uM after 4 hrs by Western blotting. It counts as cell-based. In a few lines:
as §3

Test [6] has the same target. In words: Inhibition of SH2 domain of Stat3 constitutive phosphorylation at Tyr705 in human MDA-MB-468 cells at 5 uM after 8 hrs by Western blotting. It counts as cell-based. In a few lines:
as §3

Test [7] has the same target. In words: Inhibition of SH2 domain of Stat3 constitutive phosphorylation at Tyr705 in human MDA-MB-468 cells at 5 uM after 16 hrs by Western blotting. It counts as cell-based. The essentials: as §3
Test [8] has the same target. As to the kind of experiment: Inhibition of EGF-induced SH2 domain of Stat3 phosphorylation at Tyr705 in human MDA-MB-468 cells at 5 uM treated 1.5 hrs before EGF challenge measured after 30 mins by Western blotting. The format is cell-based. In a few lines: (§4)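 MDA-MB-468 cells pretreated 1.5 h with prodrug (5 μM), then EGF 100 ng/mL for 30 min; lysates split onto three PVDF blots probed for phospho/total Stat3, pSer473/total Akt, and phospho/total Stat5.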

The target in test [9] is T2, Signal transducer and activator of transcription 5A (Homo sapiens) (UniProt P42229).
T2 sequence (whole entry): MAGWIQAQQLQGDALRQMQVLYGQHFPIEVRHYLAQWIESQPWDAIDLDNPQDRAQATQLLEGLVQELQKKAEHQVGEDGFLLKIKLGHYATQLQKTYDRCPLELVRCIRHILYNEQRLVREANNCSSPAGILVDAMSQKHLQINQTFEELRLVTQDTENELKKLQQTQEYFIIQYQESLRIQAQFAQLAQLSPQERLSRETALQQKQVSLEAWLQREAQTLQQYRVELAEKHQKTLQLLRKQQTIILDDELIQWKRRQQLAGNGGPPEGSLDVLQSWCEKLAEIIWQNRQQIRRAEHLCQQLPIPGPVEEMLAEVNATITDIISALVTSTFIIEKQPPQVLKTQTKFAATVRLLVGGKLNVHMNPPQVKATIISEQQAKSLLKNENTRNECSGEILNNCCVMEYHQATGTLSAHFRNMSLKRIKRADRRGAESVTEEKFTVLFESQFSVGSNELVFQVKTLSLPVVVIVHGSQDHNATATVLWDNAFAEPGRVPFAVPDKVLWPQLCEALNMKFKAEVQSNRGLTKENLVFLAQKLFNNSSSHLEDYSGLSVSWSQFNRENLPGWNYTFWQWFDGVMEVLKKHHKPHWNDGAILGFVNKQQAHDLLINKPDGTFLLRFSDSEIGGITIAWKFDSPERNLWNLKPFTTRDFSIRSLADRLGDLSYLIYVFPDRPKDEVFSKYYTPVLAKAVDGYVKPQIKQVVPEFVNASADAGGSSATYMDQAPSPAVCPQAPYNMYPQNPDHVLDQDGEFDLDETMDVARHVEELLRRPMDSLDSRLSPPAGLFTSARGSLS
As to the kind of experiment: Inhibition of EGF-induced SH2 domain of Stat5 phosphorylation at Tyr694 in human MDA-MB-468 cells at 5 uM treated 1.5 hrs before EGF challenge measured after 30 mins by Western blotting. It counts as cell-based. In a few lines: as §4

The target of test [10] is RAC-alpha serine/threonine-protein kinase (Homo sapiens) (UniProt P31749). As to the kind of experiment: Inhibition of EGF-induced Akt phosphorylation at Ser473 in human MDA-MB-468 cells at 5 uM treated 1.5 hrs before EGF challenge measured after 30 mins by Western blotting. It counts as cell-based. The essentials:
as §4

The target of test [11] is T3, Signal transducer and activator of transcription 1-alpha/beta (Homo sapiens) (UniProt P42224).
T3 sequence (whole entry): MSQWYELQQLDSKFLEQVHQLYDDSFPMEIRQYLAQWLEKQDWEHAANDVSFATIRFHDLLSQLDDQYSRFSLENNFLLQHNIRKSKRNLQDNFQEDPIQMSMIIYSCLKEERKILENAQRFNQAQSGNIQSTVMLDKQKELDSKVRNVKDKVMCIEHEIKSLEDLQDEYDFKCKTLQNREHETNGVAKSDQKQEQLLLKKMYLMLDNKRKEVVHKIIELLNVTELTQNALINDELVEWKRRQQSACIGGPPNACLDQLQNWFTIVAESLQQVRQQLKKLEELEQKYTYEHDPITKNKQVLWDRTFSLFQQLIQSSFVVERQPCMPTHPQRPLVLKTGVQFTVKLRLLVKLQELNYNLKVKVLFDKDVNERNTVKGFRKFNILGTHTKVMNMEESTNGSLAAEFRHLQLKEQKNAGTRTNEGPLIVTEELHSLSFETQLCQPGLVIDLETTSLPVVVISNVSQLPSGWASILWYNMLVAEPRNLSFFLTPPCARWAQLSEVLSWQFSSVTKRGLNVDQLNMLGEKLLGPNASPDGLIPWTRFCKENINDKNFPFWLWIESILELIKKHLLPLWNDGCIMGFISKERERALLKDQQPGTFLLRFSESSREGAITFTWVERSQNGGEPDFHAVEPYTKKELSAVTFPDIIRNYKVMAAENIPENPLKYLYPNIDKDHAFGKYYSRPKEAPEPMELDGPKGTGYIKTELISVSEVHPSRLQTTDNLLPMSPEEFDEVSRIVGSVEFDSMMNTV
As to the kind of experiment: Inhibition of IFN-gamma-induced Stat1 phosphorylation at Tyr701 in human MDA-MB-468 cells treated 1.5 hrs before IFN-gamma challenge measured after 30 mins by Western blotting. The format is cell-based. In a few lines:
(§5)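 MDA-MB-468 cells exposed to rising prodrug concentrations for 1.5 h, then interferon γ 25 ng/mL for 30 min; Western blot for pTyr701 and total Stat1.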

The target of test [12] is T3, Signal transducer and activator of transcription 1-alpha/beta (Homo sapiens). As to the kind of experiment: Inhibition of IFN-gamma-induced Stat1 phosphorylation at Tyr701 in human MDA-MB-468 cells at 5 uM treated 1.5 hrs before IFN-gamma challenge measured after 30 mins by Western blotting. It counts as cell-based. In a few lines:
as §5

For test [13], the system named is MDA-MB-468. In words: Selectivity ratio of inhibition of IFNgamma-induced Stat1 phosphorylation at Tyr701 to inhibition of EGF-induced SH2 domain of Stat3 phosphorylation at Tyr705 in human MDA-MB-468 cells. The format is cell-based.
The subject of test [14] is MDA-MB-468. In words: Cytotoxicity against human MDA-MB-468 cells after 72 hrs by MTT assay. The note with it: MDA-MB-468, 72 h. It counts as functional, cell-based. The essentials: (§6)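 MDA-MB-468 cells in DMEM/10% FBS, 1500 cells/well in triplicate; medium changed next day. Prodrug stock 10 mM in ethanol, diluted into wells (ethanol <1% final); single dose or daily re-addition at 24 and 48 h in same medium. MTT read-out at 72 h; assays run three times.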
On the technique in general: Formazan colour is commonly taken as a measure of viable cells.

The target of test [15] is Focal adhesion kinase 1 (Homo sapiens) (UniProt Q05397). In words: Inhibition of constitutive FAK phosphorylation at Tyr861 in human MDA-MB-468 cells at 5 uM measured after 2 hrs by Western blotting.
In test [16] the test system is MDA-MB-468. In words: Cytotoxicity against human MDA-MB-468 cells assessed as cell growth inhibition at 10 to 15 uM after 72 hrs by MTT assay. It counts as functional, cell-based. The essentials: as §6

T1 sequence (P40763 whole entry, the tested form may be a part): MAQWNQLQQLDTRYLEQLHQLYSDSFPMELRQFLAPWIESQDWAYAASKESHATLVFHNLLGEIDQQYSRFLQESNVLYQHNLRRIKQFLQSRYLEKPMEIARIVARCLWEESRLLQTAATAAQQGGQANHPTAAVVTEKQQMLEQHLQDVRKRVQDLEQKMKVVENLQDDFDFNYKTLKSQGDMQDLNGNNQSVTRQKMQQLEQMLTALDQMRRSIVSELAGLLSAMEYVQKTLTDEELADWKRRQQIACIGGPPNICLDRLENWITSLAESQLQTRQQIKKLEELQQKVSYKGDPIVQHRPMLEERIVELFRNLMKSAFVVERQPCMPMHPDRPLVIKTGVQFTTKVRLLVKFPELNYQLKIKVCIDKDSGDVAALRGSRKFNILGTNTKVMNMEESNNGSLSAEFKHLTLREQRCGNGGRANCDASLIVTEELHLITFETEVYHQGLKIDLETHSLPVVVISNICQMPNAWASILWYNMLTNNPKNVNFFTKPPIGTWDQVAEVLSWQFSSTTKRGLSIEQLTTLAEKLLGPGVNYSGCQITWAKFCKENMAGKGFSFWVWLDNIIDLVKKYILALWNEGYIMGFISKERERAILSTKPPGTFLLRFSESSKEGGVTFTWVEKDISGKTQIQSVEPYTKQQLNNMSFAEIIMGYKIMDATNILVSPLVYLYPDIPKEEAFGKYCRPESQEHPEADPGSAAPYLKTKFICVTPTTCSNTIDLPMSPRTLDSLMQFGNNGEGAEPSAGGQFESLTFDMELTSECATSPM
Chain of Focal adhesion kinase 1 (Homo sapiens) (Q05397 2-1052 limits assumed): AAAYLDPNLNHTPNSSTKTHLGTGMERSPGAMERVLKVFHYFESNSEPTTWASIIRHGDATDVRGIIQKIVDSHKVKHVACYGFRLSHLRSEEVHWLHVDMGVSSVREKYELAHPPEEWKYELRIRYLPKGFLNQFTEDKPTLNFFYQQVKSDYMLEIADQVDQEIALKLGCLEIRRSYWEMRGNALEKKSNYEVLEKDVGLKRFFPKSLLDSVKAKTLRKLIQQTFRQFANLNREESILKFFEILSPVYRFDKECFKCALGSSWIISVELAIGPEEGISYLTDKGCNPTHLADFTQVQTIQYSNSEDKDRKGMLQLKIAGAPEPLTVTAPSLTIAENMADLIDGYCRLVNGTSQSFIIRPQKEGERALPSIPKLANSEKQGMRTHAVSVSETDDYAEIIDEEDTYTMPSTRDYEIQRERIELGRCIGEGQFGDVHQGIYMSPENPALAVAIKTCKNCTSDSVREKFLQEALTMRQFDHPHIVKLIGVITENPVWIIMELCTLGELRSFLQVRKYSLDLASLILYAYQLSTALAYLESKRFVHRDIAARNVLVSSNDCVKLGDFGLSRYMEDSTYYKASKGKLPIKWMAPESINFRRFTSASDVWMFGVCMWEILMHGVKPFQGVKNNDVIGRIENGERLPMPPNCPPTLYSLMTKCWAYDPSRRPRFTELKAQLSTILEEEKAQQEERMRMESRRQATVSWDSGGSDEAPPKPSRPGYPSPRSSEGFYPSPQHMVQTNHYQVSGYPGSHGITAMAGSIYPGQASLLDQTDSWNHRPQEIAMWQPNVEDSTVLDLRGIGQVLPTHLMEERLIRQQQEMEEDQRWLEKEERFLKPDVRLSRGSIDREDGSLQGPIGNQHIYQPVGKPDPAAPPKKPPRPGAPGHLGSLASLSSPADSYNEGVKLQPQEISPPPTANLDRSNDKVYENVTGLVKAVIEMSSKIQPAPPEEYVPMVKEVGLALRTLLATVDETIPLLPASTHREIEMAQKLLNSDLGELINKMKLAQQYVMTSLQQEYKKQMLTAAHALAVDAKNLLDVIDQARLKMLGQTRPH
Chain of RAC-alpha serine/threonine-protein kinase (Homo sapiens) (P31749 whole entry): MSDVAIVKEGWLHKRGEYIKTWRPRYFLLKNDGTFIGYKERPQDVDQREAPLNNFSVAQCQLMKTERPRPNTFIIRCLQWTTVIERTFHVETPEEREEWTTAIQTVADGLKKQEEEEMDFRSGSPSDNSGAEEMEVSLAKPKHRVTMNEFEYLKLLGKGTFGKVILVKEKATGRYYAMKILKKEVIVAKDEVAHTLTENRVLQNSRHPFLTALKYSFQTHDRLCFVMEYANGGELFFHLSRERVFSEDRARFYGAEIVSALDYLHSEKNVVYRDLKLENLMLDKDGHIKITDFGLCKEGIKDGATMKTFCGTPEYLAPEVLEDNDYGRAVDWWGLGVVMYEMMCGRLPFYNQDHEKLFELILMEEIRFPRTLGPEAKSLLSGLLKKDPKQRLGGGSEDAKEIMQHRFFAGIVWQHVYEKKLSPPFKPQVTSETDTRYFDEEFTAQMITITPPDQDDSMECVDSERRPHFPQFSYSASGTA

`CCOP(=O)(OCC)C(F)(F)c1ccc(/C(C)=C/C(=O)N[C@H]2CCc3cccc4c3N(C2=O)[C@H](C(=O)N[C@H](C)CCC(N)=O)C4)cc1`: in test [1], the inhibition result was “inactive”. Also, the “growth inhibition (GI)” value in the test with MDA-MB-468 [2], in the test with MCF7, in the test on SKOV3ip and in the test on HCC827 was “inactive” each time.
Consider `CCCC[C@H](NC(=O)/C=C(\C)c1ccc(C(F)(F)P(=O)(OCOC(=O)C(C)(C)C)OCOC(=O)C(C)(C)C)cc1)C(=O)N1C[C@H]2C[C@H]2[C@H]1C(=O)N[C@H](C)CCC(N)=O`, for which the inhibition entry in [3], in [4], in [5], in test [6], in test [8] and in test [12] was “Active” throughout. In addition, the inhibition result in [7], in test [9], in test [10] and in [15] was “inactive” in each case. Moreover, the inhibition result in [11] was “Dose-dependent effect”. Also, the Ratio with MDA-MB-468 [13] was 10. This compound showed an IC50 in the test with MDA-MB-468 [14] of 30 µM.
In the case of `CCCC[C@H](NC(=O)/C=C(\C)c1ccc(C(F)(F)P(=O)(OCOC(=O)C(C)(C)C)OCOC(=O)C(C)(C)C)cc1)C(=O)N1C[C@@H]2C[C@@H]2[C@@H]1C(=O)N[C@@H](CCC(N)=O)C(C)OCc1ccccc1` (stereo not given in full), the inhibition entry in [1] was “inactive”. Besides, the “growth inhibition (GI)” value in the test with MDA-MB-468 [16] was “Active”.
